Activity calls are given as the source filed them. The rule behind the calls is not given here.
Experiments:
[1] = test system: PC-3; assay: Growth inhibition of human PC3 cells by sulforhodamine B assay; assay type: functional
[2] = test system: NUGC-3; assay: Growth inhibition of human NUGC3 cells by sulforhodamine B assay; assay type: functional
[3] = test system: MDA-MB-231; assay: Growth inhibition of human MDA-MB-231 cells by sulforhodamine B assay; assay type: functional
[4] = test system: ACHN; assay: Growth inhibition of human ACHN cells by sulforhodamine B assay; assay type: functional
[5] = test system: HCT-15; assay: Growth inhibition of human HCT15 cells by sulforhodamine B assay; assay type: functional
[6] = test system: NCI-H23; assay: Growth inhibition of human NCI-H23 cells by sulforhodamine B assay; assay type: functional
[7] = target: Rho-related GTP-binding protein RhoB (Homo sapiens) (UniProt P62745); assay: Transactivation of RhoB expressed in human HeLa cells at 5 uM by dual renilla/firefly luciferase reporter assay; assay type: cell-based
Sequence of Rho-related GTP-binding protein RhoB (Homo sapiens) (P62745 whole entry): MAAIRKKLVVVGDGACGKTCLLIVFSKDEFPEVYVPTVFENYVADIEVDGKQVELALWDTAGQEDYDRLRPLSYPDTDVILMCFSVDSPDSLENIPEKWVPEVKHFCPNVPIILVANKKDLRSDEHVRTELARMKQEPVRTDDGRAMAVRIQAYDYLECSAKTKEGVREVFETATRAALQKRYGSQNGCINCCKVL
Procedure, shortened: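 HeLa cells at 75–90% confluence were transiently cotransfected with a pGL2 firefly luciferase plasmid driven by the RhoB promoter (empty pGL2 vector as comparison) plus pRL-SV40 Renilla luciferase. Luciferase activity was measured after compound exposure in a dual-luciferase reporter read-out.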

| GI50 [1] | GI50 [3] | GI50 [4] | GI50 [5] | GI50 [6] | Activity [7] | Structure (SMILES) | GI50 [2] |
| --- | --- | --- | --- | --- | --- | --- | --- |
| 4.79 µM | inactive | inactive | inactive | inactive | inactive | CCCCCCCCCCCCCCCCCCCCCCCC(=O)N1CC[N+](C)(C)CC1 | inactive |
| 0.44 µM | 2.86 µM | 4.56 µM | 1.25 µM | 4.21 µM | – | CCCCCCCCCCCCCCCCCCOP(=O)([O-])OC1CC[N+](C)(C)CC1 [PERIFOSINE] | 0.54 µM |
| 0.8 µM | 2.05 µM | 1.89 µM | 1.8 µM | 3.65 µM | – | CCCCCCCCCCCCCCCC(=O)N1CC[N+](C)(CC)CC1 | 0.58 µM |
| 0.99 µM | 3.51 µM | 2.39 µM | 2.41 µM | 3 µM | inactive | CCCCCCCCCCCCCCCCCCCCCC(=O)N1CC[N+](C)(C)CC1 | 1.15 µM |
| 0.51 µM | 1.45 µM | 1.98 µM | 5.06 µM | 2.05 µM | – | CCCCCCCCCCCCCCCC(=O)N1CC[N+](C)(Cc2ccccc2)CC1 | 1 µM |
| 0.48 µM | 1.44 µM | 1.04 µM | 0.58 µM | 2.34 µM | Active | CCCCCCCCCCCCCCCC(=O)N1CC[N+](C)(C)CC1 | 0.29 µM |
| 0.29 µM | 0.89 µM | 1.01 µM | 0.85 µM | 1.58 µM | Active | CCCCCCCCCCCCCC(=O)N1CC[N+](C)(C)CC1 | 0.56 µM |
| 0.96 µM | 3.16 µM | 2.37 µM | 2.13 µM | 3.07 µM | – | C=CC[N+]1(C)CCN(C(=O)CCCCCCCCCCCCCCCCCCCCC)CC1 | 1.53 µM |
| 0.55 µM | 1.16 µM | 0.92 µM | inactive | 1.76 µM | – | CCCCCCCCCCCCCCCC(=O)N1CC[N+](CC)(Cc2ccccc2)CC1 | 0.46 µM |
| 0.31 µM | 1.63 µM | 1.39 µM | 0.54 µM | 1.74 µM | Active | CCCCCCCCCCCCCCCCCCCC(=O)N1CC[N+](C)(C)CC1 | 0.42 µM |
| 1.24 µM | 1.98 µM | 4.74 µM | 2.53 µM | 2.95 µM | – | CCCCCCCCCCCCCCCCCCCCCC(=O)N1CC[N+](C)(Cc2ccccc2)CC1 | 1.9 µM |
| 0.85 µM | 2.01 µM | 1.9 µM | 1.69 µM | 2.6 µM | – | CCCCCCCCCCCCCCCCCCCCCC(=O)N1CC[N+](C)(CC)CC1 | 1.22 µM |
| 0.53 µM | 1.62 µM | 2.74 µM | 0.81 µM | 2.7 µM | – | CCCCCCCCCCCCCCCCCC(=O)N1CC[N+](C)(C)CC1 | 0.56 µM |
| 0.37 µM | 0.68 µM | 0.5 µM | 1.33 µM | 0.88 µM | Active | C=CC[N+]1(CC)CCN(C(=O)CCCCCCCCCCCCCCC)CC1 | 0.27 µM |
| inactive | inactive | inactive | inactive | inactive | Active | C=CC[N+]1(C)CCN(C(=O)CCCCCCCCCCCCCCC)CC1 | inactive |
| inactive | inactive | inactive | inactive | inactive | inactive | CCCCCCCCCC(=O)N1CC[N+](C)(C)CC1 | inactive |
| 0.58 µM | 3.53 µM | inactive | inactive | inactive | inactive | CCCCCCCCCCCC(=O)N1CC[N+](C)(C)CC1 | 1.73 µM |
| 1.47 µM | 2.53 µM | 3.38 µM | 2.78 µM | 3.94 µM | Active | C=CC[N+]1(CC)CCN(C(=O)CCCCCCCCCCCCCCCCCCCCC)CC1 | 1.54 µM |
